Experimental data published in ChEMBL document CHEMBL2434893, “Synthesis, DNA binding and anti-leukemic activity of an aminoacyl nucleolipid” (Bioorg Med Chem Lett, 2013).
Active and inactive are the calls of the source. No cut-off for these calls is given here.

Key:
[1] = tested on: SNB-19; test: Cytotoxicity against human SNB19 cells assessed as cell growth at 10 uM after 48 hrs by SRB assay relative to control; assay type: functional; details: SNB-19, 48 h, read-out: Activity
In short: (§1)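 Single-dose (10 μM) screen run by the NCI Developmental Therapeutics Program on its 60 human cancer cell line panel. Viability was determined after 48 h incubation with the cells at 37 °C.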

[2] = tested on: SF-539; test: Cytotoxicity against human SF539 cells assessed as cell growth at 10 uM after 48 hrs by SRB assay relative to control; assay type: functional; details: SF-539, 48 h, read-out: Activity
In short: (§2)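 NCI Developmental Therapeutics Program 60-cell-line screen at a single dose of 10 μM. Cells incubated with compound for 48 h at 37 °C before viability determination.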

[3] = tested on: SF-295; test: Cytotoxicity against human SF295 cells assessed as cell growth at 10 uM after 48 hrs by SRB assay relative to control; assay type: functional; details: SF-295, 48 h, read-out: Activity; in short: as §2
[4] = tested on: KM12; test: Cytotoxicity against human KM12 cells assessed as cell growth at 10 uM after 48 hrs by SRB assay relative to control; assay type: functional; details: KM12, 48 h, read-out: Activity; in short: as §2
[5] = tested on: SW-620; test: Cytotoxicity against human SW620 cells assessed as cell growth at 10 uM after 48 hrs by SRB assay relative to control; assay type: functional; details: SW-620, 48 h, read-out: Activity; in short: as §1
[6] = tested on: HCT-15; test: Cytotoxicity against human HCT15 cells assessed as cell growth at 10 uM after 48 hrs by SRB assay relative to control; assay type: functional; details: HCT-15, 48 h, read-out: Activity; in short: as §2
[7] = tested on: HCT-116; test: Cytotoxicity against human HCT116 cells assessed as cell growth at 10 uM after 48 hrs by SRB assay relative to control; assay type: functional; details: HCT-116, 48 h, read-out: Activity; in short: as §2
[8] = tested on: HCC 2998; test: Cytotoxicity against human HCC2998 cells assessed as cell growth at 10 uM after 48 hrs by SRB assay relative to control; assay type: functional; details: HCC 2998, 48 h, read-out: Activity; in short: as §2
[9] = tested on: NCI-H522; test: Cytotoxicity against human NCI-H522 cells assessed as cell growth at 10 uM after 48 hrs by SRB assay relative to control; assay type: functional; details: NCI-H522, 48 h, read-out: Activity; in short: as §2
[10] = tested on: NCI-H322M; test: Cytotoxicity against human NCI-H322M cells assessed as cell growth at 10 uM after 48 hrs by SRB assay relative to control; assay type: functional; details: read-out: Activity; in short: as §2
[11] = tested on: A549; test: Cytotoxicity against human A549 cells assessed as cell growth at 10 uM after 48 hrs by SRB assay relative to control; assay type: functional; details: A549, 48 h, read-out: Activity; in short: as §2
[12] = tested on: MOLT-4; test: Cytotoxicity against human MOLT4 cells assessed as cell growth at 10 uM after 48 hrs by SRB assay relative to control; assay type: functional; details: MOLT-4, 48 h, read-out: Activity; in short: as §2
[13] = tested on: K562; test: Cytotoxicity against human K562 cells assessed as cell growth at 10 uM after 48 hrs by SRB assay relative to control; assay type: functional; details: K562, 48 h, read-out: Activity; in short: as §2
[14] = tested on: HL-60(TB); test: Cytotoxicity against human HL-60(TB) cells assessed as cell growth at 10 uM after 48 hrs by SRB assay relative to control; assay type: functional; details: HL-60, 48 h, read-out: Activity
In short: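 Single-dose screen run by the NCI Developmental Therapeutics Program on its 60 human cancer cell line panel, leukemia lines included. Cells were exposed to 10 μM ligand and incubated at 37 °C for 48 h. Cell viability was then determined.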

[15] = Stability in phosphate buffer assessed as formation of guanine-tetraplex structure at 0.2 to 3.9 mM at 25 degC by CD spectrophotometric analysis; assay type: physicochemical; details: 3900 µM
In short: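 GRP78 DNA duplex was annealed from complementary single strands in phosphate binding buffer (140 mM KCl, 1 mM MgCl₂, 5 mM Na₂HPO₄, pH 7.2), then titrated with ligand at 0.2–3.9 mM. CD spectra were recorded, and molar ellipticity was followed at the 260–280 nm maximum and the 248 nm minimum.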

[16] = Binding affinity to GRP78 duplex DNA (unknown origin) at 0.2 to 3.9 mM by CD spectrophotometric analysis
In short: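 CD spectra recorded on duplex DNA (1.1 μM) in phosphate buffer (140 mM KCl, 1 mM MgCl₂, 5 mM sodium phosphate, pH 7.2) titrated with ligand 0–3.9 mM. Samples prepared as for melting. Molar ellipticity followed at the 260–280 nm maximum and the 248 nm minimum.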

[17] = tested on: MDA-MB-468; test: Cytotoxicity against human MDA-MB-468 cells assessed as cell growth at 10 uM after 48 hrs by SRB assay relative to control; assay type: functional; details: MDA-MB-468, 48 h, read-out: Activity; in short: as §2
[18] = tested on: MCF7; test: Cytotoxicity against human MCF7 cells assessed as cell growth at 10 uM after 48 hrs by SRB assay relative to control; assay type: functional; details: MCF7, 48 h, read-out: Activity; in short: as §2
[19] = tested on: PC-3; test: Cytotoxicity against human PC3 cells assessed as cell growth at 10 uM after 48 hrs by SRB assay relative to control; assay type: functional; details: PC-3, 48 h, read-out: Activity; in short: as §2
[20] = tested on: UO-31; test: Cytotoxicity against human UO31 cells assessed as cell growth at 10 uM after 48 hrs by SRB assay relative to control; assay type: functional; details: UO-31, 48 h, read-out: Activity; in short: as §1
[21] = tested on: SN12C; test: Cytotoxicity against human SN12C cells assessed as cell growth at 10 uM after 48 hrs by SRB assay relative to control; assay type: functional; details: read-out: Activity; in short: as §1
[22] = tested on: ACHN; test: Cytotoxicity against human ACHN cells assessed as cell growth at 10 uM after 48 hrs by SRB assay relative to control; assay type: functional; details: read-out: Activity; in short: as §2
[23] = tested on: 786-0; test: Cytotoxicity against human 786-0 cells assessed as cell growth at 10 uM after 48 hrs by SRB assay relative to control; assay type: functional; details: 786-0, 48 h, read-out: Activity; in short: as §2
[24] = Cytotoxicity against human NCI-ADR-RES cells assessed as cell growth at 10 uM after 48 hrs by SRB assay relative to control; assay type: functional; details: read-out: Activity; in short: as §2
[25] = tested on: OVCAR-5; test: Cytotoxicity against human OVCAR5 cells assessed as cell growth at 10 uM after 48 hrs by SRB assay relative to control; assay type: functional; details: OVCAR-5, 48 h, read-out: Activity; in short: as §2
[26] = tested on: OVCAR-3; test: Cytotoxicity against human OVCAR3 cells assessed as cell growth at 10 uM after 48 hrs by SRB assay relative to control; assay type: functional; details: OVCAR-3, 48 h, read-out: Activity; in short: as §2
[27] = tested on: UACC-257; test: Cytotoxicity against human UACC257 cells assessed as cell growth at 10 uM after 48 hrs by SRB assay relative to control; assay type: functional; details: UACC-257, 48 h, read-out: Activity; in short: as §1
[28] = tested on: M14; test: Cytotoxicity against human M14 cells assessed as cell growth at 10 uM after 48 hrs by SRB assay relative to control; assay type: functional; details: M14, 48 h, read-out: Activity; in short: as §2

Work on `CCCCCCCCCCCCCCCC(=O)O[C@@H]1[C@H](OC(=O)CCCCCCCCCCCCCCC)[C@@H](C(=O)N[C@@H](CCCCN)C(=O)OC)O[C@H]1n1cnc2c(=O)[nH]c(NC(=O)C(C)C)nc21.Cl` yielded a growth at 10 µM [1] of 93.5%, a growth at 10 µM [2] of 103% and a growth at 10 µM [3] of 108%. For the same compound, the growth at 10 µM [4] was 95%, the growth at 10 µM [5] was 104% and the growth at 10 µM [6] was 96.6%. It also gave a growth at 10 µM [7] of 85.4%, a growth at 10 µM [8] of 101% and a growth at 10 µM [9] of 84.4%. The growth at 10 µM [10] was 89.6%, the growth at 10 µM [11] was 99.8% and the growth at 10 µM [12] was 93.4%. The growth at 10 µM [13] was 82.9%, the growth at 10 µM [14] was 98.3% and the Stability [15] was “Stable”. For the same compound, the Activity [16] was “Active”, the growth at 10 µM [17] was 83.1% and the growth at 10 µM [18] was 96.4%. For the same compound, the growth at 10 µM [19] was 103%, the growth at 10 µM [20] was 87.1% and the growth at 10 µM [21] was 105%. The growth at 10 µM [22] was 102%, the growth at 10 µM [23] was 98.1% and the growth at 10 µM [24] was 102%. The growth at 10 µM [25] was 108%, the growth at 10 µM [26] was 105% and the growth at 10 µM [27] was 90.1%. It also gave a growth at 10 µM [28] of 93.7%.
